Sampled rows, rich in hits. Any-hit rate of the full collection: about 3.8%.
RGS4 act – potentiators or activators of RGS4; B-score at 10 µM; 310,000 tested, 0.92% active; AID 463111; HEK293 M3R/inducible RGS4, carbachol calcium flux Fluo4; active compounds read low;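 active = B-score of the integrated calcium signal more than 4 SD below the library mean, with starting fluorescence not abnormally high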;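 also: negative B-score means reduced calcium response which marks RGS4 activation or potentiation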
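Reagent: ECmax carbachol challenge; Test system: M3R-expressing HEK293 line, RGS4 induced by doxycycline; Schedule: overnight RGS4 induction, 30 min dye load 37 °C, 20 min compound RT; Detection: calcium dye Fluo4 fluorescence; Read-out: Agonist-evoked peak-minus-minimum fluorescence over baseline, integrated ratio, B score.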
Hep lipid drop – modulators of hepatic lipid droplet formation; AML12 mouse hepatocytes, oleate lipid droplets, BODIPY imaging; inhibition, % at 6.5 µM; 240,000 tested, 0.4% active; AID 1656;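 active = lipid droplet intensity inhibited by at least 50%, with more than 500 cells counted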
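material = mouse AML12 hepatocyte cell line, fixed after treatment | also added = 100 µM oleic acid challenge | doses = compound at 6.5 µM only | schedule = overnight exposure | technique = Image-based BODIPY and DAPI two-channel analysis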
RGS4 inh – human RGS4 inhibition; P49798; HEK293 M3R/RGS4 inducible, Fluo-4 calcium flux; active compounds read high; triggered by carbachol at its EC20; B-score at 10 µM; 310,000 tested, 0.45% active; AID 463165;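 active = B-score, a plate-corrected calcium signal, over three deviations above library mean, with baseline fluorescence within five deviations of library mean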;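 also: RGS4 expression induced by doxycycline in cells with stable M3 receptor; B-score is computed from the integrated fluorescence ratio over baseline after carbachol; higher B-score means a larger calcium signal and so more RGS4 inhibition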
Target sequence (P49798 whole entry, looked up): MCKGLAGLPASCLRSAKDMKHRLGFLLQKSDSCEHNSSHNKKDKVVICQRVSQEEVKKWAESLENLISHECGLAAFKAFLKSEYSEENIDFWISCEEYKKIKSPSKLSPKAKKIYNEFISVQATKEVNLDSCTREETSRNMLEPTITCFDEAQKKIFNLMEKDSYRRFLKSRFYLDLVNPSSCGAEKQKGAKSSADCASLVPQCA
MrgX1 antag – human MrgX1 receptor antagonism, primary screen. Q96LB2. MRGX1-HEK293 calcium flux, Fluo-4, BAM8-22 antagonism; active compounds read low. B-score at 10 µM. 310,000 tested, 1.3% active;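 active = calcium-response B-score plate-corrected more than 3 library SD below zero, starting fluorescence within 5 deviations, no agonist response on first addition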;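 also: peak minus trough fluorescence over baseline after final BAM8-22 challenge near maximal dose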
Target sequence (Q96LB2 whole entry, looked up): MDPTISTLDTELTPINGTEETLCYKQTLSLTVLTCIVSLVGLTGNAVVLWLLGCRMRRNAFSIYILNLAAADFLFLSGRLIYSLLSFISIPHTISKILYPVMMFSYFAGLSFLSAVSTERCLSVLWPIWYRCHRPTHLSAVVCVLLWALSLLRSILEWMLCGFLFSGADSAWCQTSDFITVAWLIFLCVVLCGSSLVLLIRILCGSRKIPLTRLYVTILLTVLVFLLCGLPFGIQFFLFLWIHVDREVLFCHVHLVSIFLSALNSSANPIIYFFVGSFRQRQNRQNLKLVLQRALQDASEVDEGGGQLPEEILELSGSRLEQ
MrgX1 agonist – agonists of human MrgX1 receptor; Q96LB2; MrgX1-HEK293 cells, Fluo-4 calcium fluorescence, agonist mode; active compounds read high; B-score at 10 µM; 310,000 tested, 0.44% active;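 active = calcium response B-score plate-corrected fluorescence ratio at least 3 library SD, with starting fluorescence B-score inside 5 SD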
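Material: HEK293 cells stably expressing human MrgX1 receptor | Quantity: 15,000 cells per well | Times: Cells plated overnight, dye loaded 0.5 h 37 °C, 0.5 h room temperature | Measured by: Kinetic Fluo-4 NW fluorescence of intracellular calcium | Control set: Positive and negative controls per plate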
MrgX1 PAM – human MrgX1 positive allosteric modulation, primary screen | MrgX1-HEK293, Fluo-4 calcium flux, FDSS; active compounds read high | B-score at 10 µM | 310,000 tested, 0.63% active | AID 588675;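 active = plate-corrected calcium response at least 3 library SD above typical, normal starting fluorescence, not activating the receptor alone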;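 also: compound read alongside a low EC10 to EC30 dose of BAM8-22 agonist; peak minus trough fluorescence over baseline measured at the second addition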
RGS4 inh valid – RGS4 inhibitor validation; shares compounds with RGS4 inh; HEK293 M3R/RGS4, carbachol calcium Fluo-4 fluorescence; carbachol added at its EC20; 0 = buffer wells, 100 = carbachol control; calcium response, % at 10 µM; 1,700 tested, 65% active; AID 492999;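 active = duplicate-averaged calcium response above the buffer-only control mean plus 5 SD of those controls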;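 also: integrated fluorescence ratio F max minus min over baseline F0; higher response in RGS4-induced cells means RGS4 inhibition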
M3R Ca ctr – non-induced cell nonspecific activity of RGS4 inhibitors | shares compounds with RGS4 inh | AID 493000 | 1,900 tested, 20% active | activity (percent), % at 10 µM | HEK293 M3R non-induced, carbachol calcium Fluo-4; submaximal (EC20) carbachol stimulus; buffer wells 0%, carbachol control wells 100%; call rule not given here;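 also: RGS4 induction absent so cells express M3R without RGS4; higher means more calcium signal and flags a non-specific hit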
M3R basal Ca ctr – second RGS4 inhibitor counter-screen in uninduced cells lacking carbachol. shares compounds with RGS4 inh. HEK293 M3R/RGS4 non-induced, Fluo-4 calcium, no carbachol; normalised: buffer wells 0%, carbachol wells 100%. calcium response (agonist-mode artifact), % at 10 µM. 1,900 tested, 22% active. AID 493001;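 active = duplicate-averaged calcium rise in uninduced cells above buffer wells' mean plus 5 SD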
Each line names hits and unclear results; the compound was inactive in the other large screens (follow-up assays come after a bar, where shown).

COc1ccc(-c2nc(CS(=O)CC(=O)NCc3ccc(C)cc3)c(C)o2)cc1OC (stereo not drawn)	none
Cc1cc(Br)cc(C=Nc2ccc(N3CCOCC3)cc2)c1O	RGS4 inh 5.82 (no result: Hep lipid drop) | RGS4 inh valid 21.0% | M3R Ca ctr 40.0% | M3R basal Ca ctr 168.0%
NC1CCN(c2c(F)cc3c(=O)c(C(=O)O)cn(C4CC4)c3c2Cl)C1 (stereo not drawn)	none
C=CCN1C(=O)S/C(=C/c2ccsc2)C1=O	none
CC(C)NC(=S)N/N=C/c1cc(Br)ccc1O	RGS4 inh 5.8 | RGS4 inh valid 12% | M3R Ca ctr inactive | M3R basal Ca ctr inactive
O=c1[nH]c2ccc(Cl)cc2c(-c2ccccc2)c1N1CCN(c2ccccn2)CC1	RGS4 inh 7.54 (no result: Hep lipid drop) | RGS4 inh valid 17.0% | M3R Ca ctr inactive | M3R basal Ca ctr inactive
C[C@H](NC(=O)[C@@H]1CSC2c3ccccc3C(=O)N21)C(=O)NCc1c(F)cccc1Cl (stereo partly drawn)	none
CCn1c2ccccc2c2cc(/C=N/NC(=O)c3ccccc3)ccc21	none (no result: Hep lipid drop) | RGS4 inh valid inactive | M3R Ca ctr inactive | M3R basal Ca ctr inactive
CCC(=O)Nc1c2c(nn1-c1ccc(OC)cc1)CSC2	none
COc1ccc(-c2nc3ccccc3c(=O)n2NC(=O)Cc2ccccc2)cc1	none
COc1ccc2[nH]cc(CCn3ccc(O)c(C/C=C/c4ccccc4)c3=O)c2c1	RGS4 inh 7.3 | RGS4 inh valid 18% | M3R Ca ctr inactive | M3R basal Ca ctr inactive
CCc1nnc(NC(=O)c2cc(-c3cccnc3)nc3ccccc23)s1	none | M3R Ca ctr inactive | M3R basal Ca ctr inactive
O=C1NN(c2ccccc2)C(=O)/C1=C\c1ccc2c(c1)OCO2	RGS4 inh 7.7 | RGS4 inh valid inactive | M3R Ca ctr inactive | M3R basal Ca ctr inactive
CCOc1cccc(-c2c(C(=O)N/N=C/c3ccoc3)nnn2-c2nonc2N)c1	none | RGS4 inh valid inactive | M3R Ca ctr inactive | M3R basal Ca ctr inactive
COc1cc(OC)c(NS(=O)(=O)c2cc(Br)cnc2N)cc1Cl	none
COc1cc(NC(=O)c2cccs2)c(OC)cc1NC(=O)Nc1ccc(F)cc1	none (no result: Hep lipid drop)
COc1ccc(C(=O)N/C(N)=N/c2nc3ccccc3o2)cc1	none (no result: Hep lipid drop)
COc1ccccc1Oc1ccc(S(=O)(=O)N2CCCCC2C)cc1 (stereo not drawn)	none (no result: Hep lipid drop)
Cc1ccc(NC(=O)C2Cc3ccccc3CN2C(=O)c2ccco2)cc1S(=O)(=O)N(C)C (stereo not drawn)	none
COc1ccccc1OCC(=O)Nc1oc(-c2ccccc2)c(-c2ccccc2)c1C#N	none (no result: RGS4 act, RGS4 inh)
O=[N+]([O-])c1ccc(O)c(/C=N/NC(=S)Nc2ccc(Cl)cc2Cl)c1	RGS4 inh 13.9 | RGS4 inh valid 18.0% | M3R Ca ctr inactive | M3R basal Ca ctr inactive
COc1ccc(N2CC(C(=O)N/N=C/c3cc([N+](=O)[O-])ccc3O)CC2=O)cc1 (stereo not drawn)	RGS4 inh 4.98 | RGS4 inh valid 5.0% | M3R Ca ctr inactive | M3R basal Ca ctr inactive
Cc1oc2c(C)c3oc(=O)c(CCC(=O)NCCN4CCOCC4)c(C)c3cc2c1C	none (no result: Hep lipid drop)
COc1ccc(NC(=O)Cc2c(F)cccc2Cl)c(OC)c1	none
O=C(NCc1ccc(Cl)cc1)C1CCN(S(=O)(=O)c2cccnc2)CC1	none
Cc1nn2c(-c3ccncc3)ccnc2c1Br	none (no result: Hep lipid drop) | RGS4 inh valid inactive | M3R Ca ctr inactive | M3R basal Ca ctr inactive
Cc1ccc(OCC(=O)NNC(=O)c2ccco2)c(C)c1	RGS4 inh 30 | RGS4 inh valid inactive | M3R Ca ctr inactive | M3R basal Ca ctr inactive
COc1cc(/C=C2\SC(=S)N(NC(=O)c3ccncc3)C2=O)ccc1O	none
COc1ccc(CCN2C(=O)c3cccc4cccc(c34)C2=O)cc1OC	none (no result: Hep lipid drop)
CN(C)CCC(=O)c1cccc(Br)c1	RGS4 inh 6.8 | RGS4 inh valid inactive | M3R Ca ctr inactive | M3R basal Ca ctr 28%
CCN(C#N)c1nc(NC(C)C)nc(NC(C)C)n1	none | RGS4 inh valid inactive | M3R Ca ctr inactive | M3R basal Ca ctr inactive
O=[N+]([O-])c1ccc(CNCc2cc(Cl)ccc2O)cc1	none (no result: RGS4 act, Hep lipid drop, RGS4 inh)
Cc1nn2c(-c3ccc(F)cc3)ccnc2c1Br	none | M3R Ca ctr inactive | M3R basal Ca ctr inactive
CCN(CC)c1ccc(/C=N\N2CCN(Cc3ccc(C)cc3)CC2)cc1	none | RGS4 inh valid inactive | M3R Ca ctr inactive | M3R basal Ca ctr inactive
Fc1ccc2c(c1)/C(=N/Nc1ccccn1)CCS2	RGS4 inh 11.7 | RGS4 inh valid 14.5% | M3R Ca ctr inactive | M3R basal Ca ctr inactive
Oc1c(Br)cc(Br)cc1C=Nc1ccc2c(c1)OCO2	none | RGS4 inh valid inactive | M3R Ca ctr inactive | M3R basal Ca ctr 48%
